The test system of assay [1] is antibenzothiostrobin mAb. Conditions: competitive FIA, synthetic peptide FITC-Ahx-CSGLAEFMSC; cited from earlier work.
For assay [2], the system named is antibenzothiostrobin mAb. Conditions: ic-ELISA; cited from earlier work.
The subject of assay [3] is antibenzothiostrobin mAb. Particulars: noncompetitive FIA, synthetic peptide FITC-Ahx-CPDIWPTAWC; cited from earlier work.
For assay [4], the system named is antibenzothiostrobin mAb. Conditions: competitive phage ELISA; cited from earlier work.
The test system of assay [5] is antibenzothiostrobin mAb. Conditions: noncompetitive phage ELISA; cited from earlier work. A general note: An ELISA detects its analyte on a solid surface through an enzyme-linked reagent.
Assay [6] has as its system antibenzothiostrobin mAb 4E8. Set-up: species or system murine. Conditions: ITC; ratio of binding constants versus monomer. The method, boiled down:
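Isothermal titration calorimetry at 25 °C. All samples were diluted in 10 mM BB and degassed. The mAb was in the cell, with water in the reference cell and buffer titrated as control. Peptide in the syringe was 260 μM (monomer), 150 μM (dimer) or 50 μM (tetramer). Run used 20 injections, 60 s initial delay and 1000 rpm stirring. N, K, ΔH and ΔS were obtained from a one-site fit, with a c value checked for quality.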
(ITC needs no label: the signal is the heat of the interaction.)

Assay [7] deals with antibenzothiostrobin mAb. As to the kind of experiment: Inner filter effect immunoassay. The assay is classed as binding, murine. Particulars: ratio of SC50 values; analyte benzothiostrobin. A digest of the protocol:
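Homogeneous competitive format. The UCNP probe was NaYF4:Yb,Er, amine-silica coated and glutaraldehyde-coupled to the monomer, dimer or tetramer peptidomimetic, and the absorber was mAb-conjugated gold nanoflowers. Standard and both probes were mixed in BB for 1 h at 37 °C with gentle shaking. Emission at 657 nm was read under 980 nm laser excitation. ΔI (I−I0) was plotted against log analyte concentration, and SC50 was taken as 50% signal saturation.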

Values after ≈ are worked out from the molar mass of the structure shown. Where two headings read alike, the source gives them in different places.

Usually IC50 stands for the concentration at which inhibition is half-maximal. Take `CO/C=C(/C(=O)OC)c1ccccc1CSc1nc2ccccc2s1` [benzothiostrobin]: the IC50 in the assay on antibenzothiostrobin mAb [1] is 16.8 ng/mL (≈ 0.0452 µM); in the assay with antibenzothiostrobin mAb [2], 7.55 ng/mL (≈ 0.0203 µM); in the assay with antibenzothiostrobin mAb [4], 0.94 ng/mL (≈ 0.00253 µM). For the same compound, the SC50 in the assay on antibenzothiostrobin mAb [3] was 93.4 ng/mL; in the assay on antibenzothiostrobin mAb [5], 2.27 ng/mL.
Turning to “((Ac-CSGLAEFMSC)2K)2KK (bicyclic or more) [tetramer]”, in assay [6], the “fold higher affinity for mAb compared to monomer” value stood at 13.6 fold. Moreover, in the assay with antibenzothiostrobin mAb [7], the “improvement of IFE-IA sensitivity compared to dimer” value is approximately 3 fold and the “improvement of IFE-IA sensitivity compared to monomer” value is recorded as “approximately 6 fold”.
For “(Ac-CSGLAEFMSC)2KK (bicyclic or more) [dimer]”, the “fold higher affinity for mAb compared to monomer” value in assay [6] was 1.87 fold.

The values above are taken from paper PMC7059760 (ACS applied materials & interfaces, 2019).
